# Cl transport mod – KCC2 cotransporter modulators, thallium flux, primary screen, cell-based, HEK293 KCC2, FluoZin-2 fluorescence, MLSMR; Solute carrier family 12 member 5 (Homo sapiens), Q9H2X9; 190,000 tested, 2.2% active; B-score of Tl+ flux slope (higher = more flux/activation; lower = inhibition) at 10 µM; KCC2 cells, thallium flux FluoZin-2 fluorescence;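 active means thallium flux slope and its plate-corrected score both differing from the plate sample mean at a set confidence after two filtering rounds, in either direction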;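 further: slope of fluorescence scaled to starting intensity during 10 to 20 s after thallium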
# Target sequence (Q9H2X9 whole entry, looked up): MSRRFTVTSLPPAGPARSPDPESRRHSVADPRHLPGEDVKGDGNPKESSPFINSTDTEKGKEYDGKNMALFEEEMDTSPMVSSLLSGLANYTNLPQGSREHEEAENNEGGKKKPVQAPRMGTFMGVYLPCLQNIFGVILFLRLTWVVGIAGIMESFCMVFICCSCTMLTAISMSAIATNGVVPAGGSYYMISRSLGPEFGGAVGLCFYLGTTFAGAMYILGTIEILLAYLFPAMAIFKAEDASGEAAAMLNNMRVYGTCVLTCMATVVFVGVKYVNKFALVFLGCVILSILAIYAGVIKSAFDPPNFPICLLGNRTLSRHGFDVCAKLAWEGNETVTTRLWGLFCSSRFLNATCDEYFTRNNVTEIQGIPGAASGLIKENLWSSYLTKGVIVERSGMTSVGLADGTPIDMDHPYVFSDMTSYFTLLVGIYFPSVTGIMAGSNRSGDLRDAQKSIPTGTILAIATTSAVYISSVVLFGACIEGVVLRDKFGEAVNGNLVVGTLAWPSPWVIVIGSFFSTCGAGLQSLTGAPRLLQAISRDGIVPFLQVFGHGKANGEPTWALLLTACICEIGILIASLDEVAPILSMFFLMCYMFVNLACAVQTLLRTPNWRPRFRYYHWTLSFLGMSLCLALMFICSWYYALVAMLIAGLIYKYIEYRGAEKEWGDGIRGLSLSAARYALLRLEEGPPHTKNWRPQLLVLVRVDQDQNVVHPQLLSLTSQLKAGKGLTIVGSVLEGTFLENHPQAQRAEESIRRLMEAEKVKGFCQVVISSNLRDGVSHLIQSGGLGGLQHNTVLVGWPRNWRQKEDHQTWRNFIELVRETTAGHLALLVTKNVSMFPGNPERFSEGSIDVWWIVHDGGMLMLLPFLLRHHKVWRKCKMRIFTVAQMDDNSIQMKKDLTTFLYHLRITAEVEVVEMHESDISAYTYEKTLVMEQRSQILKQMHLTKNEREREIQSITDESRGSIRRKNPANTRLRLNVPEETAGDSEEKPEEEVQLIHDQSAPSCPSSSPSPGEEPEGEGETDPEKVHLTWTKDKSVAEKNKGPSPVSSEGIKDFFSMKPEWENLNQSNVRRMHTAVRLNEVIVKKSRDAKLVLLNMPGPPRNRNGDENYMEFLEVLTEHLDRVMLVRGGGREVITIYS
# KCNK3 block – human KCNK3 channel inhibitors, primary screen, CHO cells, FluxOR thallium flux, B-score. Potassium channel subfamily K member 3 (Homo sapiens), O14649. FluxOR fluorescence; stronger effect = lower value. B-score at 10 µM. 340,000 tested, 0.84% active. AID 602410, 2012;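 active means B-score under library mean minus 4 SD, starting fluorescence ratio at most library mean plus 5 SD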;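 further: more negative B-score means stronger inhibition of thallium flux through KCNK3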
# KCNQ1 inh – inhibitors of human KCNQ1 channel, primary screen, cell-based, thallium flux, high-throughput | Potassium voltage-gated channel subfamily KQT member 1 (Homo sapiens), P51787 | AID 2642, 2010 | 310,000 tested, 1.3% active | B-score at 10 µM | CHO-K1 KCNQ1, FluxOR thallium flux fluorescence; stronger effect = higher value;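 active means compounds whose thallium flux B-score, printed positive for inhibition, exceeds three library SD while starting fluorescence stays within three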;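 further: channel opened by potassium depolarization with thallium stimulus after 20 min compound exposure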
# KCNQ1 pot – potentiators or activators of KCNQ1 channel, primary screen, cell-based, thallium flux, high-throughput | Potassium voltage-gated channel subfamily KQT member 1 (Homo sapiens), P51787 | CHO-K1 KCNQ1, thallium flux FluxOR fluorescence; stronger effect = higher value | B-score at 10 µM | 310,000 tested, 0.35% active | AID 2648, 2010;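 active means fluorescence ratio B-score, a plate-corrected score, at least three library SD, with initial intensity B-score within 5 SD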
#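 Assay system: stable KCNQ1 CHO-K1 line; medium: assay buffer, equal DMSO in all wells; timing: 90 min dye loading and 20 min compound exposure, both at room temperature; technique: kinetic FluxOR thallium fluorescence, 10-s 1-Hz baseline, 110-s post-stimulus read; read-out basis: B score of baseline-normalized fluorescence ratio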
# KCNK9 inh – KCNK9 potassium channel inhibitors, primary screen, HEK293 cells, thallium flux | Potassium channel subfamily K member 9 (Homo sapiens), Q9NPC2 | FluxOR thallium flux fluorescence; stronger effect = lower value | B-score at 10 µM | 310,000 tested, 1.2% active;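 active means ratio B-score over 3 SD below the library mean, with starting fluorescence within 5 SD of its mean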;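 further: negative B-score means less thallium flux so channel inhibition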
# hERG protect – hERG rescue from dofetilide block, primary screen, cell-based, CHO-hERG, FluxOR thallium flux, dofetilide IC70; Voltage-gated inwardly rectifying potassium channel KCNH2 (Homo sapiens), Q12809; dofetilide IC70 present; activation (rescue from dofetilide block), less the hit threshold, % at 10 µM; 310,000 tested, 0.51% active;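 active means activation above the mean of controls blocked by dofetilide plus 5 SD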;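 further: thallium influx through hERG after potassium depolarization seen as dye fluorescence rise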
# An asterisk follows results filed as active; i = inactive; nt = no result given. Most compounds without a hit are left out; they make up all but 4.1% or so of the library.
SMILES,Cl transport mod,KCNK3 block,KCNQ1 inh,KCNQ1 pot,KCNK9 inh,hERG protect
CCN(c1ccccc1)S(=O)(=O)c1ccc2c(c1)OCCO2,nt,i,nt,nt,nt,nt
Cc1ccc(NC(=O)CSCC(=O)Nc2cc(C(F)(F)F)ccc2N2CCOCC2)cc1,nt,i,i,i,i,-12
O=C1CC(c2ccco2)CC(O)=C1C=Nc1cc(Cl)ccc1Cl (stereo not given),0.21,i,i,i,i,-4
COc1ccc(S(=O)(=O)N2CCCCCC2)cc1NC(=O)CCCOc1ccccc1,nt,i,nt,nt,nt,nt
COc1ccc(S(=O)(=O)Nc2cccc3c2O[C@H](CN(C)C(=O)NC(C)C)[C@@H](C)CN([C@H](C)CO)C3=O)cc1,nt,i,nt,nt,nt,nt
CCOc1ccc(-c2csc3ncn(-c4ccc(OC)cc4)c(=O)c23)cc1,0.64,i,i,i,i,4.7*
CN1C(=O)NC(c2ccccc2[N+](=O)[O-])C2=C1CCCC2=O (stereo not given),nt,i,6*,i,i,-15
CCCCCCN1C=C/C(=C\C=C(C#N)C#N)c2ccccc21,0.0097,i,i,i,-7.2*,-12
Cc1ccc(NC(=S)N(CCCN2CCCC2)Cc2cccn2Cc2ccc(Cl)cc2)cc1Cl,-0.19,i,7*,i,i,-12
Cc1ccccc1/C=C/C(=O)c1ccc([N+](=O)[O-])o1,nt,nt,7*,i,i,-11
COc1cccc(C2=CC(=O)C(C(C)(C)C)N2C(C)(C)C)c1 (stereo not given),nt,i,nt,nt,nt,nt
COc1cccc(N=C2NC(=O)/C(=C/c3cc([N+](=O)[O-])ccc3O)S2)c1,nt,i,7*,i,i,-10
O=C(Nc1ccc(C(=O)N2CCCCC2)cc1)C1CCCCC1,1.1,i,i,i,i,9.1*
Cc1ccccc1-n1c(C)cc(/C=N/NC(=O)c2ccncc2)c1C,nt,i,i,11*,i,-14
COc1ccccc1C1CC(=O)Oc2ccc(C(C)(C)C)cc21 (stereo not given),nt,i,nt,nt,nt,nt
CCOCCCNc1nc2c(C)cccn2c(=O)c1/C=C1\SC(=S)N(C(C)CC)C1=O (stereo not given),-2.1,i,7*,i,i,-16
O=C(Cn1nnc2ccccc21)N/N=C\C=C\c1ccccc1,-0.97,i,i,i,i,6.7*
CC1=NNC(=O)/C1=C\c1cn(-c2ccccc2)nc1-c1ccc(F)cc1,-0.37,i,i,i,i,-15
COc1ccc(CN(C)C(=O)c2ccc(NC(=O)CC3SC(N4CCCCC4)=NC3=O)cc2)c(OC)c1 (stereo not given),nt,i,nt,nt,nt,nt
NCC12CC3CC(C1)CC(c1ccc(Cl)cc1)(C3)C2,2.7,i,i,i,-7.2*,-37
COc1cc(/C=N/N2C(=O)CSC2=S)cc(Br)c1O,-0.4,-9.4*,nt,nt,nt,nt
COc1ccc(CNC(=O)CSc2nc3ccccc3n2C(C)=O)cc1,nt,i,i,i,i,-6
CNC(=S)N1CCn2cccc2C1c1ccc(F)cc1 (stereo not given),-0.22,i,i,i,i,-20
Cc1ccc(C(=O)C=CNNC(=O)c2ccccc2)cc1,nt,i,i,i,i,-13
Cc1ccccc1Oc1ccc2c(c1)[C@@H]1C[C@H]3[C@@H](C(=O)N1CC2)[C@H](C)ON3C,nt,i,nt,nt,nt,nt
SMILES,Cl transport mod,KCNK3 block,KCNQ1 inh,KCNQ1 pot,KCNK9 inh,hERG protect
Cc1cc(C(=O)Nc2ccc(N3CCCC3)c(Cl)c2)ccc1[N+](=O)[O-],0.33,i,i,i,i,-2
Cc1cccc(N2C(=O)CS/C2=N\NC(=O)c2ccc(Cl)cc2)c1C,3*,i,i,i,i,-1
OCC[C@H]1C[C@@H](O)[C@H](O)[C@]2(Cc3ccccc3CO2)O1,nt,i,nt,nt,nt,nt
O=C(NCCCN1CCCC1=O)c1ccccc1OCc1ccc(Cl)cc1Cl,nt,i,nt,nt,nt,nt
COc1ccc(NS(=O)(=O)c2cc(NC(=O)c3ccc(=O)[nH]n3)ccc2N2CCOCC2)cc1,nt,i,nt,nt,nt,nt
O=C(O)Cc1cc(I)c(Oc2ccc(O)c(I)c2)c(I)c1,-3.2,nt,i,i,i,9.9*
Cc1cccc(NC(=O)c2cc([N+](=O)[O-])ccc2NC2CCCCC2)c1,-0.34,i,i,i,i,-3
CC(=O)OC(C(=O)NCS(=O)(=O)c1ccc(C)cc1)c1cccnc1 (stereo not given),0.036,i,i,i,i,4.8*
FC(F)(F)c1cccc(NC(=S)NNC(=S)NCc2ccccc2)c1,1.7,i,7*,i,i,-15
COc1cccc(C(=O)Nc2cc(Cl)c(O)c(Cl)c2)c1,-0.077,i,i,i,i,-5
COC(=O)c1c(NS(=O)(=O)Cc2ccccc2)sc2c1CCCC2,45*,i,i,13*,i,18*
CCc1cc2c(=O)n(Cc3ccco3)c(SCC(=O)N3CCCc4ccccc43)nc2s1,0.2,i,6*,i,i,-7
CCn1c2ccccc2c2cc(/C=N/n3cnnc3)ccc21,-1.7,i,i,i,i,-7
O=C(Nc1ccccc1)NC1CCCCCCC1,nt,i,i,i,i,-8
Cc1ccc(NC(=O)Cn2cc([N+](=O)[O-])nc2C)cc1C,nt,i,i,i,i,-10

# Bioassay records deposited in PubChem by several laboratories.
